Measurements from ChEMBL document CHEMBL4371012, “Development of Macrocyclic Peptides Containing Epoxyketone with Oral Availability as Proteasome Inhibitors” (J Med Chem, 2018).
Activity calls are given as the source filed them. The calls are words filed in the database; no cut-off is given here.

Columns and labels:
[1] = Cmax in ICR mouse at 30 mg/kg, po via gavage by LC-MS/MS analysis; format: ADME, organism-based; design: dose 30 mg/kg, route oral; settings: in vivo
[2] = molecular target: T1, Proteasome Macropain subunit MB1 (Homo sapiens, UniProt P28074); experiment: Inhibition of human 20S proteasome chymotrypsin-like activity using Suc-Leu-Leu-Val-Tyr-AMC as substrate pretreated for 15 mins followed by substrate addition by fluorescence assay
T1 sequence (P28074 whole entry): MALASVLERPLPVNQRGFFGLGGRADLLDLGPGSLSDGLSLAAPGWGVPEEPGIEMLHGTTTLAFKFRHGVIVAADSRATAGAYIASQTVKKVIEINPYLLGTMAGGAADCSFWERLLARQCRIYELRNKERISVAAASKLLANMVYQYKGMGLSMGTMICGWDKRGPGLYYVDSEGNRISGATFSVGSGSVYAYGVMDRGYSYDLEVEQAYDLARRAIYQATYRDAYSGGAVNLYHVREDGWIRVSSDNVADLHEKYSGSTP

Mus musculus = experiment: In vivo inhibition of 20S proteasome chymotrypsin-like activity in Balb/c mouse blood at 30 mg/kg, po measured at 2 to 24 hrs post dose using LLVY-AMC as substrate by fluorescence assay; format: functional, organism-based
Method in brief: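 BALB/c mice dosed orally in 0.5% CMC-Na vehicle. Blood was sampled at 2 and 24 h after dosing for proteasome chymotrypsin-like activity.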

RPMI-8226 = experiment: Antiproliferative activity against human RPMI8226 cells after 72 hrs by MTS assay; format: functional, cell-based; settings: RPMI-8226, 72 h
MV4-11 = experiment: Antiproliferative activity against human MV4-11 cells after 72 hrs by MTS assay; format: functional, cell-based; settings: MV4-11, 72 h
[3] = Metabolic stability in mouse liver microsomes assessed as parent compound remaining at 100 uM after 30 mins by LC-MS/MS analysis; format: ADME, Microsome; settings: read-out: Stability
Method in brief: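 After the microsomal incubation, the clear supernatant was analysed by ESI LC-MS. The read-out was the relative peak area of each parent compound.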

[4] = Tmax in ICR mouse at 30 mg/kg, po via gavage by LC-MS/MS analysis; format: ADME, organism-based; settings: in vivo
[5] = AUC (0 to t) in ICR mouse at 30 mg/kg, po via gavage after 1 hr by LC-MS/MS analysis; format: ADME, organism-based; design: time < 1 hr, dose 30 mg/kg, route oral; settings: in vivo
MM1.S = experiment: Antiproliferative activity against human MM1S cells after 72 hrs by MTS assay; format: functional, cell-based

In the case of `COC[C@@H]1NC(=O)c2nccn2CCCCCCOC[C@@H](C(=O)N[C@@H](Cc2ccccc2)C(=O)[C@@]2(C)CO2)NC1=O`, the Cmax [1] is reported as 92 ng/mL, the IC50 [2] is reported as 14 nM and the inhibition (Mus musculus) is reported as “Active”. It also gave an IC50 (RPMI-8226) of 3 nM, an IC50 (MV4-11) of 3 nM and a remaining at 0.5 h, 100 µM [3] of 92%. It also gave a Tmax [4] of 13.2 min, an AUC(0-t) at 1 h [5] of 58 ng·h/mL and an IC50 (MM1.S) of 1 nM.
